Laboratory results reported in ChEMBL document CHEMBL1140346 (J Med Chem, 2005).
pIC50, pKi: −log10 of the molar value.

Assays:
[1] = target: Dipeptidyl peptidase 4 (Rattus norvegicus) (UniProt P14740); assay: Ex vivo percent inhibition of Dipeptidyl peptidase IV in rat plasma after 4 hr at 4 umol/kg peroral dose; format: functional, cell-free
[2] = target: Dipeptidyl peptidase 4 (Rattus norvegicus) (UniProt P14740); assay: Ex vivo percent inhibition of Dipeptidyl peptidase IV in rat plasma after 30 min at 4 umol/kg peroral dose; format: functional, cell-free
[3] = target: Dipeptidyl peptidase 4 (Rattus norvegicus) (UniProt P14740); assay: Effective dose for inhibition of Dipeptidyl peptidase IV in prediabetic rat model after 4 hr; format: functional; conditions: in the assay text read “fasted normal Sprague-Dawley rat” for “prediabetic rat model”
Outline: (§1)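 Fasted normal male Sprague-Dawley rats given oral doses; plasma (EDTA) taken 0.5, 2, 4 or 6 h postdose and DPP-IV activity read with fluorogenic Ala-Pro-AFC (0.1 mM, 50 mM Hepes/140 mM NaCl, ex 360/em 530 nm, initial 20 min rate). ED50 = 50% inhibitory dose from percent inhibition vs dose plot at each time point.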

[4] = target: Dipeptidyl peptidase 4 (Rattus norvegicus) (UniProt P14740); assay: Effective dose for inhibition of Dipeptidyl peptidase IV in prediabetic rat model after 6 hr; format: functional; outline: as §1
[5] = Oral bioavailability in rat; format: ADME, organism-based; conditions: in vivo
Outline: (§2)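 Fasted adult male Sprague-Dawley rats (250–300 g), jugular-cannulated, given 10 mg/kg in water as iv bolus or oral gavage (n = 2 per route); serial heparinized blood to 12 h, plasma acetonitrile-precipitated and quantified by LC/MS. AUC by trapezoidal (oral) or log-linear (iv) integration; F = mean oral AUC / mean iv AUC.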

[6] = target: Dipeptidyl peptidase 4 (Rattus norvegicus) (UniProt P14740); assay: Effective dose for inhibition of Dipeptidyl peptidase IV in prediabetic rat model after 2 hr; format: functional; conditions: in the assay text read “fasted normal Sprague-Dawley rat” for “prediabetic rat model”; outline: as §1
[7] = target: Dipeptidyl peptidase 4 (Rattus norvegicus) (UniProt P14740); assay: Effective dose for inhibition of Dipeptidyl peptidase IV in prediabetic rat model after 0.5 hr; format: functional; conditions: in the assay text read “fasted normal Sprague-Dawley rat model” for “prediabetic rat model”; outline: as §1
[8] = target: Dipeptidyl peptidase 4 (Rattus norvegicus) (UniProt P14740); assay: Ex vivo Dipeptidyl peptidase IV inhibition in rat plasma after 4 hr 4 umol/kg peroral dose; format: functional, cell-free
[9] = Half life in rat; format: ADME; conditions: in vivo; outline: as §2
[10] = target: Dipeptidyl peptidase 4 (Homo sapiens, UniProt P27487); assay: In vitro inhibition constant against human Dipeptidyl peptidase IV
Outline: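 Recombinant human DPP-IV expressed in CHO-DG44 cells, purified by anion exchange, gel filtration and MonoQ. […] IC50 from Hill fit (Morrison where needed), converted to Ki assuming competitive inhibition; mean ± SEM, ≥ triplicate.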

[11] = target: Cytochrome P450 3A4 (Homo sapiens, UniProt P08684); assay: Inhibitory concentration against Cytochrome 450 3A4; format: ADME
Chain of Cytochrome P450 3A4 (P08684 whole entry): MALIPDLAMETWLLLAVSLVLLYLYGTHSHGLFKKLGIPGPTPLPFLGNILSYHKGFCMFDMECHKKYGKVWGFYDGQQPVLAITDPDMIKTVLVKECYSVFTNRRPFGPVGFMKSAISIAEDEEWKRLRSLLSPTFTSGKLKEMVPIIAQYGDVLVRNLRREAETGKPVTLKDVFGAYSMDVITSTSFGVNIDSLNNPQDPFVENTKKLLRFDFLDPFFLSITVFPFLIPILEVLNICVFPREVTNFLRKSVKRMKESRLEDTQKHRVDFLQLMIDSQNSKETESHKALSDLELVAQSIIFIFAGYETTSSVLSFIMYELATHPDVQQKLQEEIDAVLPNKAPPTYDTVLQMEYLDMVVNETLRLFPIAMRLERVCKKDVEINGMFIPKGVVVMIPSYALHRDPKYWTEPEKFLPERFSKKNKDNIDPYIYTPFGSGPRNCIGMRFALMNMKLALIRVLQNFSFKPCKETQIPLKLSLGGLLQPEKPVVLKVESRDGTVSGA

Chain of Dipeptidyl peptidase 4 (Rattus norvegicus) (P14740 whole entry, looked up): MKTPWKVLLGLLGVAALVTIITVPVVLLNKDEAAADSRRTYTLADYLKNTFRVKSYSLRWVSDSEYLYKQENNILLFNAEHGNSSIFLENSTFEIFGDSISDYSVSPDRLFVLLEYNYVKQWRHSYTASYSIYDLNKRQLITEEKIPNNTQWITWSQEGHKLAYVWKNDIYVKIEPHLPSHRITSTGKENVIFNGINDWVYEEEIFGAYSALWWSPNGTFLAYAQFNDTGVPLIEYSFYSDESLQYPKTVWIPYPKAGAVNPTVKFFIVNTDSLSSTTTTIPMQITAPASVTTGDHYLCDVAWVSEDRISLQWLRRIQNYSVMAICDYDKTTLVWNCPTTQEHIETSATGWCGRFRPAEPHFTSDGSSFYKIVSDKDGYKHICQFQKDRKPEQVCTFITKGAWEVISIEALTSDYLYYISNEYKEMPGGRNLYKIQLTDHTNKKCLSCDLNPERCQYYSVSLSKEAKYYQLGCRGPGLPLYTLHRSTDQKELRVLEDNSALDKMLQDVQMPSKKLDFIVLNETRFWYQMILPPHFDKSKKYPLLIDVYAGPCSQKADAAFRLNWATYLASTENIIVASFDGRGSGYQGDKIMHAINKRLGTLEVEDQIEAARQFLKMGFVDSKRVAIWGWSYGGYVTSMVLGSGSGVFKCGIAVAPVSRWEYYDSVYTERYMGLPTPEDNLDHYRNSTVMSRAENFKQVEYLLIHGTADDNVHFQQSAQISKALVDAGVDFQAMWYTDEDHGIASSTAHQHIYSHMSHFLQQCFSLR
Chain of Dipeptidyl peptidase 4 (P27487 whole entry): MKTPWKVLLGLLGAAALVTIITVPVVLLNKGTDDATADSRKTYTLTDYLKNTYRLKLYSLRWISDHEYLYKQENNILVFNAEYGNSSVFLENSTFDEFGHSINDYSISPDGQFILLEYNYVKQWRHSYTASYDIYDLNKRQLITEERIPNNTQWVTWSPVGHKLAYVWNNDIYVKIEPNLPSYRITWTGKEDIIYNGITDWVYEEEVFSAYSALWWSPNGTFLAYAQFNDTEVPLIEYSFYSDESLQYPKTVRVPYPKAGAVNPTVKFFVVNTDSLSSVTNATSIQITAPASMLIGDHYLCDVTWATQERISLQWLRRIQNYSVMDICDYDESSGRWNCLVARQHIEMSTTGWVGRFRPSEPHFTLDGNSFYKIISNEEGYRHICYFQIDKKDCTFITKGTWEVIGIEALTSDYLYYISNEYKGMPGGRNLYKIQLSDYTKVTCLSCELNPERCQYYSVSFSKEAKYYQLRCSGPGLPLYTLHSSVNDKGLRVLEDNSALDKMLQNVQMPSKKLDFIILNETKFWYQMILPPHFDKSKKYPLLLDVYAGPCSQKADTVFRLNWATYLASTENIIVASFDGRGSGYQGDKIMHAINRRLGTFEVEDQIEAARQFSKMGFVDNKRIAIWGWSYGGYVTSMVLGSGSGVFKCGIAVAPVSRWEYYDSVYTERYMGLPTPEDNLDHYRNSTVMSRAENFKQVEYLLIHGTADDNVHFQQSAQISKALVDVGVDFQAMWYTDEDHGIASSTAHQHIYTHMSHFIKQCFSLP

| Structure (SMILES) | inhibition [1] [%] | inhibition [2] [%] | other results |
| --- | --- | --- | --- |
| C=CC1([C@H](N)C(=O)N2[C@H](C#N)C[C@@H]3C[C@@H]32)CCC1 | 32 | 42 | – |
| C=CC(C)(C)[C@H](N)C(=O)N1[C@H](C#N)C[C@@H]2C[C@@H]21 | 10 | 13 | – |
| CCC1([C@H](N)C(=O)N2[C@H](C#N)C[C@@H]3C[C@@H]32)CCCC1 | 44 | 40 | – |
| N#C[C@@H]1C[C@@H]2C[C@@H]2N1C(=O)[C@@H](N)C12CC3CC(CC(O)(C3)C1)C2 [SAXAGLIPTIN ANHYDROUS] | – | 87 | ED50 [3]: 0.3 µmol/kg; ED50 ([4]; in the assay text read “fasted normal Sprague-Dawley rat model” for “prediabetic rat model”): 0.5 µmol/kg; bioavailability [5]: 75%; ED50 [6]: 0.2 µmol/kg; ED50 [7]: 0.12 µmol/kg; inhibition [8]: 87%; half-life [9]: 2.1 h |
| N#C[C@@H]1C[C@@H]2C[C@@H]2N1C(=O)[C@@H](N)C12CC3CC(CC(F)(C3)C1)C2 | – | 80 | inhibition [8]: 61% |
| N#C[C@@H]1C[C@@H]2C[C@@H]2N1C(=O)[C@@H](N)C12CC3CC(O)(CC(O)(C3)C1)C2 | – | 62 | inhibition [8]: 57% |
| N#C[C@@H]1C[C@@H]2C[C@@H]2N1C(=O)[C@@H](N)C1(CO)CCCC1 | 56 | 69 | ED50 [3]: 5 µmol/kg; ED50 ([4]; in the assay text read “fasted normal Sprague-Dawley rat” for “prediabetic rat model”): 11 µmol/kg; bioavailability [5]: 59%; ED50 [6]: 3.2 µmol/kg; ED50 [7]: 0.4 µmol/kg |
| N#C[C@@H]1C[C@@H]2C[C@@H]2N1C(=O)[C@@H](N)C1(CO)CCC1 | 17 | 36 | – |
| C=CC1([C@H](N)C(=O)N2[C@H](C#N)C[C@@H]3C[C@@H]32)CCCC1 | 64 | 71 | pKi [10]: 8.41; bioavailability [5]: 5.3% |
| N#C[C@@H]1C[C@@H]2C[C@@H]2N1C(=O)[C@@H](N)C12CC3CC(CC(C3)C1)C2 | – | 84 | bioavailability [5]: 2%; pIC50 [11]: 4.70; inhibition [8]: 83% |
| C=CC(CC)(CC)[C@H](N)C(=O)N1[C@H](C#N)C[C@@H]2C[C@@H]21 | 20 | 39 | – |
| C=CC1([C@H](N)C(=O)N2[C@H](C#N)C[C@@H]3C[C@@H]32)CCCCCC1 | 66 | 77 | – |
| C=CC1([C@H](N)C(=O)N2[C@H](C#N)C[C@@H]3C[C@@H]32)CCCCC1 | 60 | 76 | – |
| CCC(C)(C)[C@H](N)C(=O)N1[C@H](C#N)C[C@@H]2C[C@@H]21 | 0 | 0 | – |
| N#C[C@@H]1C[C@@H]2C[C@@H]2N1C(=O)[C@@H](N)C1(CO)CCCCC1 | 8 | 17 | – |
